This is an account of results in ChEMBL document CHEMBL3872255, “Design, synthesis and analgesic/anti-inflammatory evaluation of novel diarylthiazole and diarylimidazole derivatives towards selective COX-1 inhibitors with better gastric profile” (Bioorg Med Chem, 2017).

Structures are written as SMILES. Active and inactive are the calls of the source. No cut-off for these calls is given here.

What is called IC50 is the concentration that gives 50% inhibition. In general, inhibition in vivo refers to how much of the control response was suppressed.

The target of data set [1] is T1, Prostaglandin G/H synthase 1 (Ovis aries, UniProt P05979).
T1 sequence (P05979 whole entry): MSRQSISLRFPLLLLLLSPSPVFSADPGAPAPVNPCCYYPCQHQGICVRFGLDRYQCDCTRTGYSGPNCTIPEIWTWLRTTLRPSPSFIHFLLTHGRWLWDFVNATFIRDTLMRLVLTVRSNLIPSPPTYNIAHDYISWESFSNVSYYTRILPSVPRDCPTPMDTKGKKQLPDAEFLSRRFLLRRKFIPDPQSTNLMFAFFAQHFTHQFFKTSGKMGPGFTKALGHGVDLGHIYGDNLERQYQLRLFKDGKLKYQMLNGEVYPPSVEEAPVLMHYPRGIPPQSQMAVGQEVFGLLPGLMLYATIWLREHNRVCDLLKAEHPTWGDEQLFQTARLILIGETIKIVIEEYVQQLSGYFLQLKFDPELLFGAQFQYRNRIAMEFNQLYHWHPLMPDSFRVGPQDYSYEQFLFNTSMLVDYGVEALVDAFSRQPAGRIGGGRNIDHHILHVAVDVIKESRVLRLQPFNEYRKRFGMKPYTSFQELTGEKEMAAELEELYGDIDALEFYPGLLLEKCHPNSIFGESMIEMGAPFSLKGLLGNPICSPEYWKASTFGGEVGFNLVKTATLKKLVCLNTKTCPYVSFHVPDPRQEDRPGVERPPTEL
Briefly: Inhibition of ovine COX-1 assessed as reduction in oxidation of TMPD using arachidonic acid as substrate preincubated for 5 mins followed by substrate and TMPD addition measured after 5 mins by colorimetric assay.

The test system of data set [2] is Rattus norvegicus. Briefly: Anti-inflammatory activity against carrageenan-induced paw edema in albino rat assessed as paw thickness at 100 mg/kg, po pretreated for 1 hr followed by carrageenan challenge measured at 1 hr post carrageenan challenge (reference value: 0.394 +/- 0.220 mm). It counts as functional. On the technique in general: The carrageenan paw model is a standard test of acute inflammation.

The test system of data set [3] is Rattus norvegicus. Briefly: Anti-inflammatory activity against carrageenan-induced paw edema in albino rat assessed as inhibition of paw edema at 100 mg/kg, po pretreated for 1 hr followed by carrageenan challenge measured after 1 to 7 hrs relative to control. It counts as functional.
Data set [4] relates to Rattus norvegicus. Briefly: Anti-inflammatory activity against carrageenan-induced paw edema in albino rat assessed as paw thickness at 100 mg/kg, po pretreated for 1 hr followed by carrageenan challenge measured at 7 hrs post carrageenan challenge (reference value: 0.464 +/- 0.023 mm). It counts as functional.
The species named for data set [5] is Mus musculus. Briefly: Analgesic activity in mouse assessed as decrease in number of acetic acid-induced writhing pretreated for 1 hr followed by acetic acid challenge measured between 5 to 20 mins after acetic acid injection. It is filed as functional. Put shortly:
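Groups of five mice received test compound; 1 h later, 0.6% acetic acid (0.01 ml/g) was injected intraperitoneally. Writhes were counted for 15 min, from minute 5 to 20 after injection. Activity was taken as the reduction in writhing count. Diclofenac 6 mg/kg was the reference. Data are mean ± S.D., N=5, analysed by one-way ANOVA with Dunnett test.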

The subject of data set [6] is Rattus norvegicus. Briefly: Anti-inflammatory activity against carrageenan-induced paw edema in albino rat assessed as paw thickness at 100 mg/kg, po pretreated for 1 hr followed by carrageenan challenge measured at 3 hrs post carrageenan challenge (reference value: 0.401 +/- 0.019 mm). It is filed as functional.
The species entered for data set [7] is Mus musculus. Briefly: Analgesic activity in mouse assessed as number of acetic acid-induced writhing pretreated for 1 hr followed by acetic acid challenge measured between 5 to 20 mins after acetic acid injection. It is filed as functional. Put shortly: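 Groups of five mice. Test compound given 1 h before i.p. injection of 0.6% acetic acid, 0.01 ml/g. Writhing movements counted for 15 min, from the 5th to the 20th min after injection. Diclofenac 6 mg/kg served as reference. Activity is taken as the reduction in number of writhings; mean ± S.D., N=5.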
For orientation: In writhing tests, fewer writhes than in controls are read as antinociception.

The nature of data set [8]: Ulcerogenic effect in albino rat assessed as ulcer index […], po administered 2 to 3 days. It is filed as toxicity, organism-based. Particulars: in vivo. Put shortly: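 Rats were fasted 2 h, fed 2 h, then fasted 20 h, with further doses on days 2 and 3. Stomachs were rinsed in 0.9% saline and lesions scored 0-4. Ulcer index = %incidence/10 + average severity + average ulcer number.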

The test system of data set [9] is Rattus norvegicus. Briefly: Anti-inflammatory activity against carrageenan-induced paw edema in albino rat assessed as paw thickness at 60 mg/kg, po pretreated for 1 hr followed by carrageenan challenge measured at 1 hr post carrageenan challenge (reference value: 0.394 +/- 0.220 mm). It counts as functional.
Data set [10] deals with Rattus norvegicus. Briefly: Anti-inflammatory activity against carrageenan-induced paw edema in albino rat assessed as paw thickness at 60 mg/kg, po pretreated for 1 hr followed by carrageenan challenge measured at 7 hrs post carrageenan challenge (reference value: 0.464 +/- 0.023 mm). It is filed as functional.
Data set [11] relates to Rattus norvegicus. Briefly: Anti-inflammatory activity against carrageenan-induced paw edema in albino rat assessed as paw thickness at 60 mg/kg, po pretreated for 1 hr followed by carrageenan challenge measured at 3 hrs post carrageenan challenge (reference value: 0.401 +/- 0.019 mm). It is filed as functional.
Data set [12] deals with Rattus norvegicus. Briefly: Anti-inflammatory activity against carrageenan-induced paw edema in albino rat assessed as inhibition of paw edema at 60 mg/kg, po pretreated for 1 hr followed by carrageenan challenge measured after 1 to 7 hrs relative to control. It counts as functional.

For `COc1ccc(-c2ncn(CC(=O)N3CCN(C)CC3)c2-c2ccc(OC)cc2)cc1`, the IC50 in [1] was 3.06 µM. Besides, the Activity in the data set on Rattus norvegicus [2] is 0.17 mm; in the data set with Rattus norvegicus [4], 0.152 mm; in the data set with Rattus norvegicus [6], 0.191 mm. The inhibition in vivo at 100 mg/kg with Rattus norvegicus [3] was found to be 58.8%. The outcome in the data set filed under Mus musculus [5] was Active.

Take `CN1CCN(C(=O)CNc2nc(-c3ccccc3)c(-c3ccccc3)s2)CC1`: in data set [1], the IC50 stood at 3.04 µM. Also, the Activity is 0.173 mm in the data set on Rattus norvegicus [2], 0.205 mm in the data set on Rattus norvegicus [4] and 0.197 mm in the data set with Rattus norvegicus [6]. The inhibition in vivo at 100 mg/kg in the data set with Rattus norvegicus [3] stood at 54.3%. Also, in the data set filed under Mus musculus [5], the outcome was Active.

`O=C(CNc1nc(-c2ccccc2)c(-c2ccccc2)s1)N1CCCCC1`: in data set [1], the 50% inhibitory concentration (IC50) was 7.99 µM.

With `O=C(Cn1cnc(-c2ccccc2)c1-c1ccccc1)N1CCOCC1`, the IC50 in data set [1] worked out at 6.32 µM. The Activity came out at 0.166 mm with Rattus norvegicus [2], 0.218 mm in the data set with Rattus norvegicus [4] and 0.186 mm in the data set with Rattus norvegicus [6]. The inhibition in vivo at 100 mg/kg in the data set with Rattus norvegicus [3] was 54.5%. For the same compound, the outcome in the data set listed under Mus musculus [5] was Active.

For `O=C(CNc1nc(-c2ccccc2)c(-c2ccccc2)s1)N1CCOCC1`, the concentration for half-maximal inhibition (IC50) in [1] was found to be 5.76 µM. In addition, the results for the Activity in the data set on Rattus norvegicus [2], with Rattus norvegicus [4] and in the data set with Rattus norvegicus [6] were 0.148 mm, 0.192 mm and 0.167 mm, respectively. Also, the inhibition in vivo at 100 mg/kg with Rattus norvegicus [3] was 59.8%. Further, in the data set filed under Mus musculus [5], the outcome was Active.

For the compound `COc1ccc(-c2nc(NCC(=O)O)sc2-c2ccc(OC)cc2)cc1`, in [1], the IC50 amounted to 0.32 µM. The Activity is on record as 0.165 mm in the data set on Rattus norvegicus [2], 10.67 - 14.4 in the data set filed under Mus musculus [7], 0.251 mm in the data set with Rattus norvegicus [4] and 0.213 mm in the data set with Rattus norvegicus [6]. Moreover, the UI in data set [8] is 8.5.

On to `O=C(O)Cc1ccccc1Nc1c(Cl)cccc1Cl` [DICLOFENAC], for which the Activity is reported as 0.09 mm with Rattus norvegicus [9], 0.04 mm in the data set on Rattus norvegicus [10], 24 in the data set filed under Mus musculus [7] and 0.06 mm with Rattus norvegicus [11]. Also, in the data set with Rattus norvegicus [12], the inhibition in vivo at 60 mg/kg was 84.5%.

With `COc1ccc(-c2nc(NCC(=O)N3CCOCC3)sc2-c2ccc(OC)cc2)cc1`, the IC50 in [1] was determined as 4.01 µM. Besides, the values for the Activity in the data set with Rattus norvegicus [2], in the data set on Rattus norvegicus [4] and in the data set on Rattus norvegicus [6] were 0.17 mm, 0.213 mm and 0.19 mm, respectively. Further, the inhibition in vivo at 100 mg/kg with Rattus norvegicus [3] came to 54.5%. In the data set listed under Mus musculus [5], the outcome was Active.

Regarding `CN1CCN(C(=O)Cn2cnc(-c3ccccc3)c2-c2ccccc2)CC1`, in data set [1], the IC50 is 4.17 µM. Besides, the Activity with Rattus norvegicus [2] is 0.147 mm; in the data set with Rattus norvegicus [4] it was 0.182 mm; in the data set with Rattus norvegicus [6], 0.168 mm. The inhibition in vivo at 100 mg/kg in the data set with Rattus norvegicus [3] was 60.5%. The result in the data set filed under Mus musculus [5] was Active.

Regarding `COc1ccc(-c2nc(NCC(=O)N3CCCCC3)sc2-c2ccc(OC)cc2)cc1`, the IC50 in [1] was determined as 6.01 µM.

Regarding `COc1ccc2c(c1)c(CC(=O)O)c(C)n2C(=O)c1ccc(Cl)cc1` [INDOMETHACIN], the UI in data set [8] is listed as 19.5.

Take `COc1ccc(-c2nc(NCC(=O)N3CCN(C)CC3)sc2-c2ccc(OC)cc2)cc1`: in data set [1], the IC50 was determined as 2.72 µM. The Activity with Rattus norvegicus [2] turned out to be 0.144 mm; in the data set with Rattus norvegicus [4], 0.172 mm; with Rattus norvegicus [6], 0.163 mm. Further, the inhibition in vivo at 100 mg/kg in the data set with Rattus norvegicus [3] was found to be 61.9%. Besides, the outcome in the data set listed under Mus musculus [5] was Active.

In the case of `COc1ccc(-c2ncn(CC(=O)N3CCCCC3)c2-c2ccc(OC)cc2)cc1`, the IC50 in data set [1] was found to be 7.34 µM.

For `COc1ccc(-c2ncn(CC(=O)N3CCOCC3)c2-c2ccc(OC)cc2)cc1`, in data set [1], the IC50 is 5.09 µM. The figures for the Activity with Rattus norvegicus [2], in the data set with Rattus norvegicus [4] and with Rattus norvegicus [6] were 0.146 mm, 0.19 mm and 0.159 mm, respectively. Further, the inhibition in vivo at 100 mg/kg in the data set with Rattus norvegicus [3] amounted to 60.8%. The outcome in the data set filed under Mus musculus [5] was Active.

For `O=C(O)CNc1nc(-c2ccccc2)c(-c2ccccc2)s1`, in data set [1], the IC50 worked out at 0.42 µM. Also, the Activity with Rattus norvegicus [2] turned out to be 0.166 mm; in the data set with Rattus norvegicus [4], 0.231 mm; in the data set on Rattus norvegicus [6], 0.185 mm. The inhibition in vivo at 100 mg/kg in the data set on Rattus norvegicus [3] was 54%. Further, the UI in data set [8] was 9.39.

Regarding `O=C(O)Cn1cnc(-c2ccccc2)c1-c1ccccc1`, the half-maximal inhibitory concentration (IC50) in data set [1] was determined as 0.67 µM. In addition, the Activity in the data set on Rattus norvegicus [2] is 0.161 mm; in the data set listed under Mus musculus [7], 10.67 - 14.4; in the data set on Rattus norvegicus [4], 0.235 mm; in the data set on Rattus norvegicus [6], 0.189 mm. Moreover, in the data set with Rattus norvegicus [3], the inhibition in vivo at 100 mg/kg was 53.8%. Besides, the UI in data set [8] was 13.3.

For the compound `O=C(Cn1cnc(-c2ccccc2)c1-c1ccccc1)N1CCCCC1`, the IC50 in data set [1] was found to be 8.51 µM.

`COc1ccc(-c2ncn(CC(=O)O)c2-c2ccc(OC)cc2)cc1`: the concentration for half-maximal inhibition (IC50) in data set [1] is 0.54 µM. Further, the Activity in the data set on Rattus norvegicus [2] is 0.149 mm; in the data set listed under Mus musculus [7], 10.67 - 14.4; in the data set on Rattus norvegicus [4] it was 0.215 mm; in the data set on Rattus norvegicus [6] it was 0.18 mm. Also, the inhibition in vivo at 100 mg/kg in the data set on Rattus norvegicus [3] was found to be 57%. Besides, the UI in data set [8] was determined as 9.75.
